PKD1 inh = inhibitors of human PKD1 kinase, biochemical, fluorescence polarization | inhibition, % (no concentration beside the values) | PKD1 kinase fluorescence polarization assay | actives 0.056% (n = 200,000) | AID 797, 2007 | Serine/threonine-protein kinase D1 (Homo sapiens), Q15139
ABCB1 block = ABCB1 efflux pump inhibitors, primary screen, cell-based, multiplex, flow cytometry, ABCG2 counter-screen; ATP-dependent translocase ABCB1 (Homo sapiens), P08183; CCRF-Adr cells, JC-1 efflux; inhibition, % at 6.6 µM; actives 0.067% (n = 190,000); AID 1326, 2008; in the data active means inhibition above about 40%;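 further: 0% = vehicle and 100% = reference inhibitor; higher value means more JC-1 retained so stronger ABCB1 efflux block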
Lmaj promast = Leishmania major promastigote growth inhibition, primary screen; Leishmania major promastigotes, resazurin fluorescence viability; inhibition, % at 10 µM; actives 9% (n = 200,000); AID 1063, 2008;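 further: promastigotes grown with compound for 44 hours at 28 °C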
ABCG2 block = ABCG2 efflux pump inhibitors, primary screen, multiplex with ABCB1, IgMXP3 cells, flow cytometry; actives 0.1% (n = 190,000); JC-1 efflux; Broad substrate specificity ATP-binding cassette transporter ABCG2 (Homo sapiens), Q9UNQ0; inhibition, % at 6.6 µM; AID 1325, 2008;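 active means inhibition above 80%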;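 further: 0% = DMSO and 100% = nicardipine control wells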
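test system = two drug-resistant human cell lines, ABCG2 and ABCB1 | amount = 3 million cells/mL final, two lines in 1:1 ratio | reagent = JC-1 transporter substrate | doses = one concentration, 6.6 µM final | incubation = 10 min at 25 °C | signal = flow cytometric JC-1 green MFI at 530 nm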
Avidin bead fluor = green autofluorescence of compounds with avidin beads – biophysical, 488/530 nm, flow cytometry, artefact control, profiling panel; fluorescence (KMESF) at 10 µM; compound fluorescence 488/530 nm; active compounds read high; actives 0.38% (n = 220,000); in the data active means fluorescence above about 47
GSH bead fluor = compound fluorescence on glutathione beads, profiling panel, artefact control, biophysical, 488/530 nm, flow cytometry | GSH beads flow cytometry, compound fluorescence 488/530 nm; active compounds read high | fluorescence (KMESF) at 10 µM | actives 0.25% (n = 190,000); in the data active means fluorescence above about 89;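 further: glutathione beads carrying GST-tagged Bcl family fusion proteins plus one bare bead set; values are compound well signal with DMSO vehicle wells as background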
The depositor's hits bear a star; . = no result shown. Many of the other results were omitted from the sample, so hits are more common in it than they were. Unless noted, no stated cut-off is given here; in the data, active means inhibition above about 50%; inactive means the rest.

SMILES	PKD1 inh	ABCB1 block	Lmaj promast	ABCG2 block	Avidin bead fluor	GSH bead fluor
O=C(NC1CC2CCCC(C1)N2Cc1cccs1)c1ccc([N+](=O)[O-])cc1 (centres undefined)	2.1	0.8	12.3	-0.7	12	16
COc1ccc(C(=O)Oc2cccnc2)cc1OC	-4.5	-0.8	-1.4	6.9	9	44
OC(CSc1ccccc1Cl)CN1CCN(c2ccc(F)cc2)CC1 (centres undefined)	-2.0	0.0	90.6*	0.0	9	56
CCc1ccc(C(=O)NN(C(=O)c2ccc(CC)cc2)C(C)(C)C)cc1	-8.4	0.5	98.0*	1.8	19	12
O=C(NCc1ccc(Cl)cc1)c1ccc(OCC2CCCO2)cc1 (centres undefined)	-1.1	0.2	43.7	5.5	14	9
CC(C)CCN1CCN(Cc2ccoc2)CC1CCO (centres undefined)	.	.	.	.	6	.
Cc1cccc(OCC(=O)N2CCN(S(C)(=O)=O)CC2)c1	-7.0	1.2	-5.7	2.1	9	13
Cc1ccc(SCC(=O)Nc2cccc(C(=O)NC(C)(C)C)c2)cc1	-1.1	0.6	95.1*	4.9	23	15
CC(c1nnc(Sc2nnnn2-c2ccccc2)n1-c1ccc(F)cc1)N(C)C (centres undefined)	1.0	0.5	2.0	-8.2	27	20
CCC1(CC)NC(=O)N(CC(=O)NCc2ccc3c(c2)OCO3)C1=O	2.7	0.4	3.0	1.7	12	26
CSCCCNC(=O)c1ccc(OC2CCN(CCc3ccccc3)CC2)cc1	-8.0	2.6	74.6*	6.4	1	13
Cc1ccc(S(=O)(=O)NCC2CCC(C(=O)NCc3cccnc3)CC2)cc1 (centres undefined)	-5.2	-0.2	-1.2	0.1	7	11
OCCC1CN(C/C(Cl)=C/c2ccccc2)CCN1C1CCCC1 (centres undefined)	2.6	0.2	89.1*	0.5	14	17
CN(C)S(=O)(=O)c1cccc(NC(=S)N/N=C/C2CC=CCC2)c1 (centres undefined)	-9.1	-0.8	5.6	-1.9	5	18
CN(C)c1ccc(/C=C/c2ccc3c4ccccc4ccc3[n+]2-c2ccccc2)cc1	1.4	0.3	100.5*	0.0	9	13
c1csc(-c2noc(CN3CCc4sccc4C3)n2)c1	-3.2	0.9	-5.9	2.5	12	16
COc1cccc(C(=O)/C=C/Nc2ccc(S(=O)(=O)Nc3cccc(C(C)=O)c3)cc2)c1	-15.4	0.0	82.1*	0.5	37	12
CCn1c(=O)n(CC)c2cc(S(=O)(=O)N3CCc4ccccc43)ccc21	5.7	0.7	87.0*	2.5	6	19
O=C(O)CCC(=O)c1ccc2c(c1)OCCO2	-3.4	0.2	-3.1	2.3	6	25
Cn1c(-c2ccccc2)c(C(=O)CCl)c2ccccc21	1.2	1.1	97.9*	2.6	18	11
COc1cc(/C=N/OCC(=O)Nc2cc(C)on2)ccc1OCc1ccccc1	-8.4	0.4	64.1*	18.0	15	4
COC(=O)c1ccc(CSc2nc3ccccc3c(=O)n2-c2ccccc2)o1	-9.0	0.9	19.3	2.4	4	17
CCCCCCCCCCC[C@@H](C[C@@H]1OC(=O)[C@H]1CCCCCC)OC(=O)[C@H](CC(C)C)NC=O	.	.	.	3.0	8	68
Cc1cc(OCCCCNC(C)C)cc(C(C)C)c1	-7.7	0.3	96.5*	-0.3	13	16
Cc1ccccc1C(=O)NC(=S)Nc1ccc(Cc2ccncc2)cc1	-2.4	.	53.1*	1.5	14	10
SMILES	PKD1 inh	ABCB1 block	Lmaj promast	ABCG2 block	Avidin bead fluor	GSH bead fluor
O=C(NCc1ccccc1)Nc1cccn(Cc2ccc(F)cc2)c1=O	-4.6	0.2	3.0	0.9	5	7
CCOC(=O)/C=c1\s/c(=C\c2sccc2C)c(=O)n1CC(=O)NCc1ccc(C)cc1	0.2	-1.3	-6.5	-8.1	10	9
CN1CCN(C(=O)c2ccc3ccccc3c2)CC1	-0.9	0.0	87.0*	0.0	17	28
Cc1ccc(N(CCC(=O)O)S(=O)(=O)c2ccccc2)cc1	-6.9	-0.4	-6.2	2.0	1	9
CCC(C)C(=O)Nn1c(C2CC2)nc2cc(OC)c(OC)cc2c1=O (centres undefined)	0.0	0.6	-2.4	1.5	12	11
CC1CCN(c2nc(CN3CCCCC3)nc3scc(-c4ccccc4)c23)CC1	6.1	1.7	91.2*	1.9	16	9
Cc1ccc(C(=O)c2coc3c2C(=O)C(=O)c2ccccc2-3)cc1	0.5	0.0	100.2*	12.9	9	43
O=C(NCCCN1CCOCC1)C(Sc1ccccc1)c1ccccc1 (centres undefined)	3.4	-0.1	90.5*	-0.4	9	42
Cc1cccc2c(N=O)c(O)[nH]c12	.	.	.	.	10	.
CCOC(=O)N1CCN(C(=O)C(=O)NNC(=O)COc2ccc(Cl)cc2)CC1	-6.2	-0.4	-0.9	1.5	5	13
COc1ccc(-c2csc(Nc3ccc(C)cn3)n2)cc1OC	6.8	-0.2	10.3	0.5	9	11
O=C(N/N=C/c1ccc([N+](=O)[O-])o1)c1cn(-c2ccccc2)nc1-c1ccccc1	-6.1	-0.9	96.5*	-6.0	11	8
CCn1c(NCc2cc(Br)ccc2NS(=O)(=O)c2ccc(C)cc2)nc2ccccc21	-6.6	0.6	99.5*	3.8	14	24
O=C(NC(NC(=S)Nc1ccc(Cl)cc1Cl)C(Cl)(Cl)Cl)c1cccc([N+](=O)[O-])c1 (centres undefined)	-5.0	-0.3	100.4*	-1.0	30	11
S=c1[nH]c(-c2ccc(Cl)cc2)cs1	5.7	-0.7	66.7*	-1.3	20	15
COc1ccc(NC(=O)C(Sc2nnc3ccccn23)c2ccccc2)cc1Cl (centres undefined)	8.8	0.4	-3.0	6.9	19	16
O=C(NCc1ccncc1)C(=O)NCC(c1ccccc1)c1ccccc1	-5.9	1.2	57.5*	4.2	15	13
COC(=O)c1ccc(SCC(=O)NC2CCCC2)c([N+](=O)[O-])c1	3.5	1.3	60.1*	25.4	16	7
